NPY Y2 blocker – antagonists of human neuropeptide Y receptor Y2; P49146; NPY-Y2 expressing cells, antagonist mode; inhibition, % at 2.7 µM; 0.99% of 140,000 active; in the data active = inhibition above about 17%
NPY-Y2 PAM-ag – potentiates or activates human NPY-Y2 receptor | cells expressing NPY-Y2, potentiator/agonist read-out | activation, % at 3.6 µM | 0.45% of 220,000 active | AID 1359; in the data active = activation above about 27%;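 note: cells stimulated with NPY near EC25 plus isoproterenol at EC100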
NPY Y1 blocker – antagonists of human neuropeptide Y receptor Y1. P25929. HEK293-CNG Y1 cells, membrane potential fluorescence; NPY at EC95, then isoproterenol. inhibition, % at 3.6 µM. 1% of 200,000 active. AID 1040;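 active = inhibition above the campaign mean inhibition of all tested compounds plus 3 SD, cut at about 20% in these data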
Target sequence (P25929 whole entry, looked up): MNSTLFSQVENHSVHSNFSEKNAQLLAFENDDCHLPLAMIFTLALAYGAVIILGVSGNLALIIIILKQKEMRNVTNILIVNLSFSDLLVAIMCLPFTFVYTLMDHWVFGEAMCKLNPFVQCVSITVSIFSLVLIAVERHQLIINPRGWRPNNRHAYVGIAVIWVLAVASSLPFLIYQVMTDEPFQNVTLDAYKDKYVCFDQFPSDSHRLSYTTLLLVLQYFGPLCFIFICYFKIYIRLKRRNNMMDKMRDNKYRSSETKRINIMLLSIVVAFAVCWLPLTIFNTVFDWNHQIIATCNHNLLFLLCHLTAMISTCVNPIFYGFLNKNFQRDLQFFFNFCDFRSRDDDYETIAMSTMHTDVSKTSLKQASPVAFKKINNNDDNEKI
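System: HEK293 cells with Y1 receptor plus CNG channel / Probe or stimulus: NPY 25 nM then isoproterenol 1 µM plus Ro 20-1724 25 µM / Compound: one concentration, 3.6 µM, in 0.4% DMSO / Schedule: compound incubation 1 h at room temperature, readout 45 min post-stimulation / Measured by: membrane potential fluorescence / Read-out: % inhibition of NPY effect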
NPY1 pot ag – human NPY-Y1 potentiation or agonism, primary screen. NPY-Y1 expressing cells, potentiator/agonist activation. activation, % at 3.6 µM. 0.37% of 220,000 active; in the data active = activation above about 33%, passing the limit was not always enough;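 note: cells stimulated with NPY at EC10 then isoproterenol at EC100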
NPY1 antag ctr – counter-screen for NPY-Y2 antagonists: human NPY-Y1 antagonism; shares compounds with NPY Y2 blocker; cell-based NPY-Y1 antagonism counterscreen; inhibition, % at 3.6 µM; 19% of 710 active; in the data active = inhibition above about 20%;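 note: cells challenged with NPY then isoproterenol with cAMP sensed through a CNG channel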
NPY-Y2 ant conf – human NPY-Y2 antagonism, confirmation | 32% of 710 active | shares compounds with NPY Y2 blocker | inhibition, % at 2.8 µM | HEK293 NPY-Y2 CNG channel, membrane potential fluorescence | AID 1257;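 active = mean inhibition of triplicate wells above the hit cutoff set in the primary screen, cut at about 17% in these data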
A number is an active result; . = inactive; / = no result shown. A selection: hits, their analogues and other compounds. The true share with any hit is near 1.9%.

SMILES	NPY Y2 blocker	NPY-Y2 PAM-ag	NPY Y1 blocker	NPY1 pot ag	NPY1 antag ctr	NPY-Y2 ant conf
CCOC(=O)C1(C)NC(c2ccco2)C2C(=O)N(CC)C(=O)C21 (stereo not given)	/	.	.	.	/	/
CN(CC(=O)Nc1ccccc1C(F)(F)F)C(=O)COc1ncnc2ccccc12	/	.	.	.	/	/
CC(C)C(c1nnnn1Cc1ccco1)N1CCN(c2cccc(Cl)c2)CC1 (stereo not given)	.	.	.	.	/	/
COc1ccc(-c2nnc3sc(C(C)N4C(=O)c5ccccc5C4=O)nn23)cc1 (stereo not given)	20.7	.	.	.	.	29.4
CSc1nnc2c3cc(C)ccc3n(Cc3ccccc3)c2n1	28.3	.	.	.	23.3	41.5
COc1cc(-c2cc(C(=O)Nc3c(Cl)cc(Cl)cc3Cl)c3ccccc3n2)cc(OC)c1OC	40.1	.	.	.	48.8	73.5
O=C(NC(=S)Nc1ccc(CN2CCCCC2)cc1)c1ccco1	/	.	.	.	/	/
CC1CN(C(=O)C2CC2)C(C)CN1C(=O)C1CC1 (stereo not given)	.	.	.	.	/	/
CCOC(=O)c1nn(-c2ccc(F)cc2)c2nc(-c3ccccc3)c(C#N)c(=O)n12	18.6	.	.	.	.	.
Cc1ccc(NC(=O)COC(=O)CNC(=O)c2ccc(Br)cc2)c(C)c1	.	.	.	.	/	/
CCc1ccc(/C=N/NC(=S)NCCc2ccccc2)cc1	32.6	.	.	.	28.0	29.8
COC(=O)c1cc(Cl)c(NC(=O)c2ccc(C(C)(C)C)cc2)cc1OC	18.3	.	.	.	.	30.6
CCC(c1nnnn1Cc1ccc2c(c1)OCO2)N1CCN(c2ccccc2)CC1 (stereo not given)	17.5	.	.	.	.	.
O=C(NCc1ccccn1)[C@H]1C[C@@H]1[C@H](NP(=O)(c1ccccc1)c1ccccc1)c1ccccc1	.	.	.	.	/	/
C/C=C/Cn1c(SCc2ccc(C)cc2)nc2c1c(=O)[nH]c(=O)n2C	26.3	.	.	.	22.5	42.4
CCCc1nnc2n1N=C(c1ccc(OC)c(OC)c1)CS2	19.4	.	.	.	.	.
O=C(NC(C(=O)N/N=C/c1ccccn1)c1n[nH]c(=O)c2ccccc12)c1ccccc1 (stereo not given)	/	.	/	.	/	/
COC(=O)c1ccc(C)c(NC(=O)C2COc3ccccc3O2)c1 (stereo not given)	.	.	.	.	/	/
Cc1ccc(-c2c(C(=O)NCc3ccccc3)oc(=O)c3ccccc23)cc1	.	.	.	.	/	/
Cc1ccc(S(=O)(=O)Nc2ccc3nc(N)sc3c2)cc1	.	.	.	.	/	/
S=C(NCCc1ccccc1)N/N=C/c1ccccc1Cl	42.8	.	.	.	.	17.6
Cc1cc(Cl)c(OCCOCCN2CCCCC2)c(Br)c1	.	.	.	.	/	/
c1ccc(-c2ccc(-c3cnc4n3CCCCC4)cc2)cc1	23.8	.	.	.	.	.
OC1CCN(Cc2cccc(Oc3ccccc3)c2)CC1	.	.	.	.	/	/
NC(=O)C12CCCC(Br)(CCC1)C2	/	.	/	.	/	/
SMILES	NPY Y2 blocker	NPY-Y2 PAM-ag	NPY Y1 blocker	NPY1 pot ag	NPY1 antag ctr	NPY-Y2 ant conf
CCCc1cc(C(=O)O)c2ccccc2n1	.	.	.	.	/	/
O=C(NCC1CCCO1)c1nc2c(nnn2Cc2ccccc2Cl)c(=O)[nH]1 (stereo not given)	18.2	.	.	.	.	.
Cc1noc(C)c1CSc1nc2ccccc2c(=O)n1-c1ccc(F)cc1F	24.8	.	.	.	20.4	.
CN(CC(CC(=O)Nc1nncs1)c1ccccc1)S(=O)(=O)c1ccc(Br)cc1 (stereo not given)	17.9	.	.	.	.	.
CCNC(=O)OCc1cn(-c2ccccc2)nn1	/	.	.	.	/	/
CCOC(=O)N1CCN(C(=O)c2cnn3c(C(F)F)cc(-c4ccc(C)cc4)nc23)CC1	17.2	.	.	.	.	.
CCOC(=O)c1nn(-c2cccc(C)c2)c2nc(-c3ccccc3)c(C#N)c(=O)n12	.	.	.	.	/	/
Cc1cc(C)n(-c2nc(C)nc(N)n2)n1	20.2	.	.	.	.	.
N=c1n(Cc2ccccc2)c2ccccc2n1CC(O)COc1ccc(Cl)cc1Cl (stereo not given)	/	.	.	.	/	/
CCCCCCNS(=O)(=O)c1ccc(NC(=O)C2CCCO2)cc1 (stereo not given)	31.2	.	.	.	.	29.2
Cc1ccc(S(=O)(=O)NC2c3cccc4cccc(c34)C2Sc2nncn2C)cc1 (stereo not given)	21.4	.	.	.	.	.
CCOc1ccc(NC(=O)C2(c3ccc(OC)c(OC)c3)CCCC2)cc1	27.1	.	.	.	.	.
C/C=C(/C)C(=O)O[C@@H]1c2c(ccc3ccc(=O)oc23)O[C@@H]1C(C)(C)OC(=O)/C(C)=C\C	18.8	.	.	.	.	31.6
OC[C@H]1O[C@@H](n2cnc3c(Nc4ccccc4)ncnc32)[C@H](O)[C@@H]1O	22.4	.	.	.	.	48.5
Cn1cc(S(=O)(=O)c2ccccc2)n(C)c1=O	/	.	.	.	/	/
CC(C)NC(=O)CSc1nncn1-c1ccccc1	18.2	.	.	.	.	.
Cc1cc(C)n(-c2nc(SCC(=O)O)c3c4c(sc3n2)COC(C)(C)C4)n1	/	.	/	.	/	/
Cc1cc(-c2ccccc2)c(C#N)c(=S)[nH]1	17.1	.	.	.	.	.
Cc1ccc(SCc2nc3ccccc3n2CC(=O)Nc2c(C)cccc2C)cc1	19.0	.	.	.	.	.
CCCCOc1ccc(C(=O)NC)cc1	.	.	.	.	/	/
COc1ccccc1NC(=S)N1CCC(C(=O)c2ccc(F)cc2)CC1	/	.	.	.	/	/
O=C(NC1CCCCC1)C(c1ccc2ncccc2c1)N(Cc1ccc2c(c1)OCO2)C(=O)c1cccs1 (stereo not given)	23.7	.	.	.	20.3	.
CC(C)(C)NC(=O)C(c1ccc(F)cc1)N(Cc1ccco1)C(=O)Cn1nnc(-c2cccs2)n1 (stereo not given)	23.6	.	.	.	.	.
O=C(COC(=O)/C=C/c1ccc(F)cc1)Nc1ccccc1-c1ccccc1	17.8	.	.	.	.	.
CCC(c1nnnn1Cc1ccc2c(c1)OCO2)N1CCN(c2ccc(F)cc2)CC1 (stereo not given)	19.1	.	.	.	.	.
SMILES	NPY Y2 blocker	NPY-Y2 PAM-ag	NPY Y1 blocker	NPY1 pot ag	NPY1 antag ctr	NPY-Y2 ant conf
COc1cc(C(=O)Nc2nnc(C3CC3)s2)ccc1OCc1c(C)noc1C	/	.	.	.	/	/
COC(=O)c1cn(-c2ccccc2)nc1-c1ccc(OC)cc1	/	.	.	.	/	/
C/C(=N\NC(=S)NCCc1ccccc1)c1ccc(C)cc1	17.1	.	.	.	.	.
C=CCn1c(SC2CCOC2=O)nc2scc(C3CC3)c2c1=O (stereo not given)	45.3	.	.	.	29.8	81.0
COC(=O)c1ccc(OC)c(CSc2nnc(COc3cccc(C)c3)o2)c1	23.1	.	.	.	.	.
Cc1ccc(CNc2oc(-c3ccco3)nc2C#N)cc1	.	.	.	.	/	/

Screens as filed in PubChem.
